From publication PMC3832945 (Molecular pharmaceutics, 2013)
Peptide text beside a SMILES is read from it.

Columns and labels:
[1] = test system: Myeloperoxidase activity (a measure of neutrophil migration); assay: Myeloperoxidase; type: in vivo, mouse; settings: for effect on MPO activity: 10 μM
How it was run: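 Jejunum or colon of wild-type and PepT1 knockout mice perfused in situ with Krebs–Ringer buffer (jejunum 0.067, colon 0.1 mL/min) for 30 min. Then 10 μM test compound, ± 50 mM GlyGly, for 4 h. MPO by o-dianisidine/H2O2 oxidation at pH 6.0, A460 over 2 min, reported as IU/g wet tissue. n = 5, mean ± SE, ANOVA/Tukey.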

PepT1 [2] = target: T1, PepT1 (Mus musculus, UniProt Q9JIP7); assay: In situ single-pass jejunal perfusion of [3H]fMet-Leu-Phe; type: in vivo
T1 sequence (Q9JIP7 1-709): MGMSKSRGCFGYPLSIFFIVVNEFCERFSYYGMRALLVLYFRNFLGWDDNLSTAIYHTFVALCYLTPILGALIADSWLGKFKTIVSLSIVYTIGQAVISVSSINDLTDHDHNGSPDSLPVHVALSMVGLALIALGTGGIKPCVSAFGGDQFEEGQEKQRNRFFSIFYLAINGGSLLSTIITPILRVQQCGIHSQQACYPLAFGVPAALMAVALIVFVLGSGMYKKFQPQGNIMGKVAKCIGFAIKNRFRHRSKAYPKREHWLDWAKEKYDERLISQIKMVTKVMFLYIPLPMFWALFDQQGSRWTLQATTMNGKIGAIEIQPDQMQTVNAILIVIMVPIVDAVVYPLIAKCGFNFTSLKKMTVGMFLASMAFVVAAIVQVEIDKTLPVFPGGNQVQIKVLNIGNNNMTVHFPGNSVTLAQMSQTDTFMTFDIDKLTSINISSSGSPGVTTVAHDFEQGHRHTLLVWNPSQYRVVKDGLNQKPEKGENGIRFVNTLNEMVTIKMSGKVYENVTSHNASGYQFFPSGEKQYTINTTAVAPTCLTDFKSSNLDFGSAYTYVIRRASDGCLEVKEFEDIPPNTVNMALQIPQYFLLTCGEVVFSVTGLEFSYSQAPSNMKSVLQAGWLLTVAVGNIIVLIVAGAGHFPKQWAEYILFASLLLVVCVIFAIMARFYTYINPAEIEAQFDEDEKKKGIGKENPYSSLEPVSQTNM

PepT1 [3] = target: T1, PepT1; assay: Regional intestinal permeability; type: in vivo
How it was run: (§1)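 Each region perfused separately in situ in fasted, pentobarbital-anaesthetised (40–60 mg/kg ip) wild-type and PepT1 knockout mice at 31 °C. Perfusate: 135 mM NaCl, 5 mM KCl, 10 mM MES pH 6.5, [14C]inulin, 2 μCi/ml (0.1 μM) labelled compound, 100 mM Phe, 0.1 mL/min. Outflow sampled every 10 min for 90 min and counted. Inulin-corrected steady-state Peff from parallel-tube model; n = 6.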

PepT1 [4] = assay: Regional intestinal permeability; type: in vivo, mouse; settings: colon, 0.1 μM
How it was run: as §1

[5] = Hydrolysis kinetics in jejunal homogenates; type: in vitro ADME, mouse; settings: 0.4–100 μM, 1 min, 37 °C
How it was run: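 Jejunal mucosa scraped from wild-type or PepT1 knockout mice and homogenised in ice-cold PBS for 2 min. Spun at 12 000g for 15 min; supernatant protein at 0.5 mg/mL. Incubated with [3H-Phe]-labelled test compound at 0.4–100 μM, 1 min, 37 °C. Stopped with 10% TFA, HPLC with radiochemical detection. Rate from parent loss; Vmax and Km fitted; n = 4, mean ± SE.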

[6] = Metabolism in intestinal segments; type: in vitro ADME, mouse; settings: wild-type mice, 0.8 mM, 5 min, 37 °C
How it was run: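 Wild-type intestinal pieces, 1 cm, opened longitudinally to expose the lumen. Incubated in PBS pH 7.4 with 0.8 mM test compound, 5 min, 37 °C, then iced and stopped with 10% TFA. Spun 12 000g, 5 min. Supernatant on reversed-phase C18 HPLC, UV 210 nm, 15–30% acetonitrile (0.1% TFA) gradient over 30 min. Parent and fragments identified with standards.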

[7] = Exposure in portal vein during jejunal perfusion; type: in vivo, mouse; settings: 90 min jejunal perfusion of 0.1 μM [3H-Phe]fMet-Leu-Phe, wild-type mice
How it was run: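 Wild-type jejunal single-pass perfusion with 2 μCi/ml (0.1 μM) [3H-Phe]-labelled tripeptide; portal venous blood drawn at 80–90 min. Intact tripeptide and [3H-Phe] measured by HPLC with radiochemical detection: isocratic 30% acetonitrile plus 0.1% TFA, 1.0 mL/min, ambient. Peaks assigned with radiolabelled standards.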

[8] = 50 mM inhibitor, jejunal perfusion, PepT1 knockout mice
[9] = 50 mM inhibitor, jejunal perfusion, wild-type mice

NCC(=O)NCC(=O)O [GlyGly, glycylglycine] (H-Gly-Gly-OH)
effect of coperfused dipeptide on fMet-Leu-Phe-induced MPO activity ([1]; jejunum, wild-type mice, 10 μM fMet-Leu-Phe + 50 mM GlyGly, 4 h): returned to control values

NCC(=O)N1CCC[C@H]1C(=O)O [GlyPro, glycylproline] (H-Gly-Pro-OH)
Ki (PepT1 [2]): 100 mM
reduction of fMet-Leu-Phe uptake by inhibitor (PepT1 [2]; 50 mM inhibitor, 0.1 μM [3H]fMet-Leu-Phe, jejunal perfusion, wild-type mice): 33%
effect of inhibitor on permeability of fMet-Leu-Phe (PepT1 [2]; [8]): but not in PepT1 knockout animals
effect of inhibitor on permeability of fMet-Leu-Phe (PepT1 [2]; [9]): significantly reduced

CSCC[C@H](NC=O)C(=O)N[C@@H](CC(C)C)C(=O)N[C@@H](Cc1ccccc1)C(=O)O [fMet-Leu-Phe, N-formyl-methionyl-leucyl-phenylalanine]
residual permeability in PepT1 knockout relative to wild-type mice (PepT1 [3]; duodenal, jejunal and ileal segments, on average): ~10%
effective permeability in PepT1 knockout versus wild-type mice (PepT1 [3]; duodenum, jejunum and ileum, 0.1 μM): considerably lower
effective permeability in PepT1 knockout versus wild-type mice (PepT1 [4]): did not differ between the two genotypes
effect on MPO activity ([1]; colon, wild-type and PepT1 null mice, 4 h): without change
effect on MPO activity ([1]; jejunum, PepT1 knockout mice, 4 h): no effect
increase in MPO activity ([1]; jejunum, wild-type mice, 4 h perfusion of 10 μM fMet-Leu-Phe): about 2 fold
Vmax of hydrolysis ([5]; PepT1 knockout mice): 3.3 ± 0.1 nmol/mg/min
Vmax of hydrolysis ([5]; wild-type mice): 3.2 ± 0.2 nmol/mg/min
hydrolysis in intestinal segments ([6]; duodenum and jejunum): substantial hydrolysis
hydrolysis in intestinal segments ([6]; ileum and colon): only minor hydrolysis
intact tripeptide in portal vein [7]: no intact tripeptide was found

N[C@@H](Cc1c[nH]cn1)C(=O)O [L-histidine]
effect of inhibitor on permeability of fMet-Leu-Phe (PepT1 [2]; [8]): no effect
effect of inhibitor on permeability of fMet-Leu-Phe (PepT1 [2]; [9]): no effect
